Source: ChEMBL document CHEMBL3525925, “In vitro studies on the oxidative metabolism of 20(s)-ginsenoside Rh2 in human, monkey, dog, rat, and mouse liver microsomes, and human liver s9” (Drug Metab Dispos, 2012)

Key:
[1] = tested on: Liver; assay: Drug level in human liver S9 fraction treated with 10 uM 20(S)-ginsenoside Rh2 for 60 mins by MS2 spectra; type: ADME, subcellular; conditions: s9, 1 h
In short: (§1)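 Rh2 at 10 μM final (from methanol stock; 0.1% v/v methanol final) in 100 mM potassium phosphate pH 7.4 with 2 mM NADPH, open-to-air tubes at 37°C. 3 min preincubation, then started with liver microsomes or S9 at 1 mg/ml protein. Incubated 60 min, stopped with equal volume ice-cold acetonitrile. Controls lacked NADPH; duplicates. Metabolites detected by LC/ion-trap MSn.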

[2] = tested on: Liver microsome; assay: Drug level in human liver microsomes treated with 10 uM 20(S)-ginsenoside Rh2 for 60 mins by MS2 spectra; type: ADME; conditions: 1 h; in short: as §1
[3] = tested on: Liver microsome; assay: Retention time in human liver microsomes treated with 10 uM 20(S)-ginsenoside Rh2 by MS2 spectra; type: ADME
In short: (§2)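 Samples: incubation mixed with equal volume methanol, centrifuged at 14,000g for 5 min, dried under nitrogen at 40°C, reconstituted. Separated on Eclipse XDB-C18 (4.6 × 150 mm, 5 μm) at 0.5 ml/min. Gradient: 0.1% formic acid in methanol against 0.1% formic acid in 5 mM ammonium acetate, 70% to 100% organic over 17 min. Ion-trap MSn detection.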

[4] = tested on: Liver microsome; assay: Drug level in beagle dog liver microsomes treated with 10 uM 20(S)-ginsenoside Rh2 for 60 mins by MS2 spectra; type: ADME, Canis lupus familiaris; conditions: 1 h; in short: as §1
[5] = tested on: Liver; assay: Retention time in human liver S9 fraction treated with 10 uM 20(S)-ginsenoside Rh2 by MS2 spectra; type: ADME, subcellular; in short: as §2
[6] = target: Cytochrome P450 3A4 (Homo sapiens, UniProt P08684); assay: Drug level in human recombinant CYP3A4 treated with 10 uM 20(S)-ginsenoside Rh2 for 60 mins by MS2 spectra; type: ADME; conditions: recombinant enzyme, 1 h
Chain of Cytochrome P450 3A4 (P08684 whole entry): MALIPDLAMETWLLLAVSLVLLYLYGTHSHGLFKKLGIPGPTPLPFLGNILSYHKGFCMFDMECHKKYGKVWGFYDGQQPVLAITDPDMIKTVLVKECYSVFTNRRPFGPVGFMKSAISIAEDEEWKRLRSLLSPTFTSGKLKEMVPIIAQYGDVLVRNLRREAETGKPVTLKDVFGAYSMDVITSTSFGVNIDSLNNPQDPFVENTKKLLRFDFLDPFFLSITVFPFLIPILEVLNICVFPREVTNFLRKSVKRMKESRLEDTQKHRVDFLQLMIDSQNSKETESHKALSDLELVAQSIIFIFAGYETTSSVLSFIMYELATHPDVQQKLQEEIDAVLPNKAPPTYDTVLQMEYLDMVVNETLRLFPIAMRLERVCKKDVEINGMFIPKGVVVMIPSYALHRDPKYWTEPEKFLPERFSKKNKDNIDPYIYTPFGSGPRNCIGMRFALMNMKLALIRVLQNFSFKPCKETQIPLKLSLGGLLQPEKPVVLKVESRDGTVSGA
In short: (§3)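 Recombinant human P450 (50 nM) with 10 μM Rh2 under the microsomal conditions: 100 mM potassium phosphate pH 7.4, 2 mM NADPH, 37°C for 60 min. Stopped with equal volume ice-cold acetonitrile. Run in duplicate; products analysed by LC/ion-trap MSn.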

[7] = target: Cytochrome P450 3A5 (Homo sapiens, UniProt P20815); assay: Drug level in human recombinant CYP3A5 treated with 10 uM 20(S)-ginsenoside Rh2 for 60 mins by MS2 spectra; type: ADME; conditions: recombinant enzyme, 1 h; in short: as §3
Chain of Cytochrome P450 3A5 (P20815 whole entry): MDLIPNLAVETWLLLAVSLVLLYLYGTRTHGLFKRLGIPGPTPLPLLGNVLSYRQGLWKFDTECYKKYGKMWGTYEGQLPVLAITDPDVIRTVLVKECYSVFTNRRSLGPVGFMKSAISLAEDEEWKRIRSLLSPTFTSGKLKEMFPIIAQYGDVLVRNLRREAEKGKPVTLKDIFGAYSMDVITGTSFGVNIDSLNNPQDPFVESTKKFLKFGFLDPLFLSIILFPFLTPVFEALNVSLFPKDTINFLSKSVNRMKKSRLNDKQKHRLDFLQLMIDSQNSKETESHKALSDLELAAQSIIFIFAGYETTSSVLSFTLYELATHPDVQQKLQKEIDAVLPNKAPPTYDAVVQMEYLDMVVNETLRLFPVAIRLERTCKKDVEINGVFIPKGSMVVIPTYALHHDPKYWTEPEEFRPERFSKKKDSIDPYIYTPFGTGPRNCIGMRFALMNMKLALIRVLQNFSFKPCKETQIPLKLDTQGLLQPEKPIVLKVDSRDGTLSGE

[8] = tested on: Liver; assay: Drug level in CD-1 mouse liver microsomes treated with 10 uM 20(S)-ginsenoside Rh2 for 60 mins by MS2 spectra; type: ADME; conditions: 1 h; in short: as §1
[9] = tested on: Liver microsome; assay: Drug level in Sprague-Dawley rat liver microsomes treated with 10 uM 20(S)-ginsenoside Rh2 for 60 mins by MS2 spectra; type: ADME; conditions: 1 h; in short: as §1
[10] = Drug level in cynomolgus monkey liver microsomes treated with 10 uM 20(S)-ginsenoside Rh2 for 60 mins by MS2 spectra; type: ADME, Macaca fascicularis; conditions: 1 h; in short: as §1
[11] = tested on: Liver cytosol; assay: Drug metabolism in human liver cytosol assessed as 26-carboxy,20(S)-Ginsenoside Rh2 formation at 10 uM by LC/MS analysis in presence of 50 uM disulfiram aldehyde dehydrogenase inhibitor; type: ADME
In short: (§4)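 Pooled human liver cytosol (1 mg/ml) with 2 mM NAD+ and inhibitor in 100 mM potassium phosphate pH 7.4; inhibitors given from DMSO, 0.1% v/v final. After 15 min preincubation at 37°C, started with 10 μM M1-1 or 26-aldehyde-Rh2. Run 60 min, stopped with ice-cold acetonitrile. Duplicates, uninhibited controls; M2-3 acid measured by LC/MSn.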

[12] = tested on: Liver cytosol; assay: Drug metabolism in human liver cytosol assessed as 26-carboxy,20(S)-Ginsenoside Rh2 formation at 10 uM by LC/MS analysis in presence of 100 uM raloxifene aldehyde oxidase inhibitor; type: ADME; conditions: in the assay text read “100 nM raloxifene” for “100 uM raloxifene”; in short: as §4
[13] = tested on: Liver cytosol; assay: Drug metabolism in human liver cytosol assessed as 26-carboxy,20(S)-Ginsenoside Rh2 formation at 10 uM by LC/MS analysis in presence of 50 uM 4-methylpyrazole alcohol dehydrogenase inhibitor; type: ADME; in short: as §4

Drug metabolism [1]	Drug metabolism [2]	Retention_time [3]	Drug metabolism [4]	Retention_time [5]	Drug metabolism [6]	Drug metabolism [7]	Drug metabolism [8]	Drug metabolism [9]	Drug metabolism [10]	Drug metabolism [11]	Drug metabolism [12]	Drug metabolism [13]	Structure (SMILES)
metabolite_detected	metabolite_detected	12.2 min	metabolite_detected	12.2 min	metabolite_detected	metabolite_not_detected	metabolite_detected	metabolite_detected	metabolite_detected	–	–	–	CC1(C)[C@@H](O[C@@H]2O[C@H](CO)[C@@H](O)[C@H](O)[C@H]2O)CC[C@]2(C)[C@H]3C[C@@H](O)[C@@H]4[C@@H]([C@@](C)(O)CCC=C(CO)CO)CC[C@@]4(C)[C@]3(C)CC[C@@H]12
metabolite_detected	metabolite_detected	20 min	metabolite_detected	20 min	metabolite_detected	metabolite_not_detected	metabolite_detected	metabolite_detected	metabolite_detected	–	–	–	CC1(C)O[C@H]1CC[C@](C)(O)[C@H]1CC[C@]2(C)[C@@H]1[C@H](O)C[C@@H]1[C@@]3(C)CC[C@H](O[C@@H]4O[C@H](CO)[C@@H](O)[C@H](O)[C@H]4O)C(C)(C)[C@@H]3CC[C@]12C
metabolite_detected	metabolite_detected	13.2 min	metabolite_not_detected	13.2 min	metabolite_detected	metabolite_not_detected	metabolite_detected	metabolite_detected	metabolite_detected	–	–	–	C/C(=C/CC[C@](C)(O)[C@H]1CC[C@]2(C)[C@@H]1[C@H](O)C[C@@H]1[C@@]3(C)CC[C@H](O[C@@H]4O[C@H](CO)[C@@H](O)[C@H](O)[C@H]4O)C(C)(C)[C@@H]3CC[C@]12C)C(=O)O
metabolite_detected	metabolite_detected	18.3 min	metabolite_detected	18.3 min	metabolite_detected	metabolite_detected	metabolite_detected	metabolite_detected	metabolite_detected	–	–	–	C/C(=C/CC[C@](C)(O)[C@H]1CC[C@]2(C)[C@@H]1[C@H](O)C[C@@H]1[C@@]3(C)CC[C@H](O[C@@H]4O[C@H](CO)[C@@H](O)[C@H](O)[C@H]4O)C(C)(C)[C@@H]3CC[C@]12C)CO
–	–	–	–	–	–	–	–	–	–	metabolite_not_detected	metabolite_not_detected	metabolite_not_detected	C/C(C=O)=C\CC[C@](C)(O)[C@H]1CC[C@]2(C)[C@@H]1[C@H](O)C[C@@H]1[C@@]3(C)CC[C@H](O[C@@H]4O[C@H](CO)[C@@H](O)[C@H](O)[C@H]4O)C(C)(C)[C@@H]3CC[C@]12C
metabolite_detected	metabolite_detected	14 min	metabolite_not_detected	14 min	metabolite_detected	metabolite_not_detected	metabolite_not_detected	metabolite_detected	metabolite_detected	–	–	–	C/C(=C\CC[C@](C)(O)[C@H]1CC[C@]2(C)[C@@H]1[C@H](O)C[C@@H]1[C@@]3(C)CC[C@H](O[C@@H]4O[C@H](CO)[C@@H](O)[C@H](O)[C@H]4O)C(C)(C)[C@@H]3CC[C@]12C)C(=O)O

The remaining lines, values behind:

Structure (SMILES)	Drug metabolism [1]	Drug metabolism [2]	Retention_time [3]	Drug metabolism [4]	Retention_time [5]	Drug metabolism [6]	Drug metabolism [7]	Drug metabolism [8]	Drug metabolism [9]	Drug metabolism [10]	Drug metabolism [11]	Drug metabolism [12]	Drug metabolism [13]
CC(O)(CO)[C@@H]1CC[C@@](C)([C@H]2CC[C@]3(C)[C@@H]2[C@H](O)C[C@@H]2[C@@]4(C)CC[C@H](O[C@@H]5O[C@H](CO)[C@@H](O)[C@H](O)[C@H]5O)C(C)(C)[C@@H]4CC[C@]23C)O1 (stereo partly drawn)	metabolite_detected	metabolite_detected	16.2 min	metabolite_not_detected	16.2 min	metabolite_detected	metabolite_not_detected	metabolite_detected	metabolite_detected	metabolite_detected	–	–	–
CC(O)(CO)[C@H]1CC[C@@](C)([C@H]2CC[C@]3(C)[C@@H]2[C@H](O)C[C@@H]2[C@@]4(C)CC[C@H](O[C@@H]5O[C@H](CO)[C@@H](O)[C@H](O)[C@H]5O)C(C)(C)[C@@H]4CC[C@]23C)O1 (stereo partly drawn)	metabolite_detected	metabolite_detected	16.7 min	metabolite_not_detected	16.7 min	metabolite_detected	metabolite_not_detected	metabolite_detected	metabolite_detected	metabolite_detected	–	–	–
CC(C)(O)[C@@H]1CC[C@@](C)([C@H]2CC[C@]3(C)[C@@H]2[C@H](O)C[C@@H]2[C@@]4(C)CC[C@H](O[C@@H]5O[C@H](CO)[C@@H](O)[C@H](O)[C@H]5O)C(C)(C)[C@@H]4CC[C@]23C)O1	metabolite_detected	metabolite_detected	18.9 min	metabolite_detected	18.9 min	metabolite_detected	metabolite_detected	metabolite_detected	metabolite_detected	metabolite_detected	–	–	–
CC(C)(O)[C@H]1CC[C@@](C)([C@H]2CC[C@]3(C)[C@@H]2[C@H](O)C[C@@H]2[C@@]4(C)CC[C@H](O[C@@H]5O[C@H](CO)[C@@H](O)[C@H](O)[C@H]5O)C(C)(C)[C@@H]4CC[C@]23C)O1	metabolite_detected	metabolite_detected	20.2 min	metabolite_detected	20.2 min	metabolite_detected	metabolite_not_detected	metabolite_detected	metabolite_detected	metabolite_detected	–	–	–
CC1(C)[C@@H](O[C@@H]2O[C@H](CO)[C@@H](O)[C@H](O)[C@H]2O)CC[C@]2(C)[C@H]3C[C@@H](O)[C@@H]4[C@@H]([C@@](C)(O)CC[C@@H]5O[C@@]5(C)CO)CC[C@@]4(C)[C@]3(C)CC[C@@H]12	metabolite_detected	metabolite_detected	15.6 min	metabolite_not_detected	15.6 min	metabolite_detected	metabolite_not_detected	metabolite_detected	metabolite_detected	metabolite_detected	–	–	–
